Reference: ChEMBL document CHEMBL1123841, “3-Carbonylacrylic derivatives as potential antimicrobial agents. Correlations between activity and reactivity toward cysteine” (J Med Chem, 1987)
Converted amounts (≈) assume the structure as drawn.

Assays:
[1] = Partition coefficient (logP); assay type: physicochemical; conditions: octanol/water
Outline: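 Octanol/water partition coefficient: some values measured experimentally by a standard literature procedure, with P = C_oct/C_H2O(1−α) correcting for ionization (α); the remaining values calculated by the method of Leo et al.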

[2] = test system: Streptococcus pyogenes; experiment: Antimicrobial activity against Streptococcus pyogenes A(IVM P 134) was determined; assay type: functional
Outline: (§1)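 MIC determined by serial dilution in liquid medium; values expressed as micromoles/milliliter.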

[3] = test system: Staphylococcus aureus; experiment: Antimicrobial activity against Staphylococcus aureus(ATCC 6538) was determined; assay type: functional; outline: as §1
[4] = test system: Microsporum canis; experiment: Antimicrobial activity against Microsporum canis(ATCC 11621) was determined; assay type: functional; outline: as §1

CCCCCCCC(=O)/C(C)=C(/C)C(=O)O
logP [1]: 2.4 | MIC [2]: 320 µM (≈ 72.4 µg/mL)

COC(=O)/C=C/C(=O)c1ccccc1
logP [1]: 2.24 | MIC [3]: 40 µM (≈ 7.61 µg/mL) | MIC [2]: 10 µM (≈ 1.9 µg/mL) | MIC [4]: 2.6 µM (≈ 0.495 µg/mL)

Cc1ccc(C(=O)/C=C/C(=O)O)cc1
logP [1]: 2.44 | MIC [3]: 1000 µM (≈ 190 µg/mL) | MIC [2]: 13 µM (≈ 2.47 µg/mL) | MIC [4]: 1000 µM (≈ 190 µg/mL)

O=C(O)/C=C/C(=O)c1ccccc1
logP [1]: 1.94 | MIC [3]: 1260 µM (≈ 222 µg/mL) | MIC [2]: 30 µM (≈ 5.29 µg/mL) | MIC [4]: 1000 µM (≈ 176 µg/mL)

C/C(=C\C(=O)O)C(=O)c1ccc(C)cc1
logP [1]: 2.94 | MIC [3]: 15000 µM (≈ 3060 µg/mL) | MIC [4]: 3200 µM (≈ 654 µg/mL)

O=C(O)/C=C/C(=O)c1ccc(-c2ccccc2)cc1
logP [1]: 3.9 | MIC [3]: 80 µM (≈ 20.2 µg/mL) | MIC [2]: 6 µM (≈ 1.51 µg/mL)

CCCCC(=O)/C(C)=C(/C)C(=O)O
logP [1]: 0.9 | MIC [2]: 3800 µM (≈ 700 µg/mL)

C/C(=C/C(=O)O)C(=O)c1ccccc1
logP [1]: 1.69 | MIC [3]: > 16000 µM | MIC [2]: 2200 µM (≈ 418 µg/mL) | MIC [4]: 16000 µM (≈ 3040 µg/mL)

CCCCCCCCCCCC(=O)/C(C)=C(/C)C(=O)O
logP [1]: 4.4 | MIC [2]: 10 µM (≈ 2.82 µg/mL)

C/C(=C\C(=O)c1ccc(C)cc1)C(=O)O
logP [1]: 2.94 | MIC [3]: 16000 µM (≈ 3270 µg/mL) | MIC [2]: 2000 µM (≈ 408 µg/mL) | MIC [4]: 1200 µM (≈ 245 µg/mL)

COC(=O)/C=C/C(=O)c1ccc(C)cc1
logP [1]: 2.74 | MIC [3]: 50 µM (≈ 10.2 µg/mL) | MIC [2]: 24 µM (≈ 4.9 µg/mL) | MIC [4]: 50 µM (≈ 10.2 µg/mL)

C/C(=C/C(=O)O)C(=O)c1ccc(C)cc1
logP [1]: 2.19 | MIC [3]: > 15000 µM | MIC [2]: 2000 µM (≈ 408 µg/mL) | MIC [4]: 3200 µM (≈ 654 µg/mL)

O=C(O)/C=C/C(=O)c1cccnc1
logP [1]: 0.26 | MIC [3]: 1000 µM (≈ 177 µg/mL) | MIC [2]: 50 µM (≈ 8.86 µg/mL)

C/C(=C/C(=O)c1ccc(C)cc1)C(=O)O
logP [1]: 2.19 | MIC [3]: 15000 µM (≈ 3060 µg/mL) | MIC [2]: 2000 µM (≈ 408 µg/mL) | MIC [4]: 3200 µM (≈ 654 µg/mL)

COC(=O)/C=C/C(=O)c1cccnc1
logP [1]: 0.56 | MIC [3]: 160 µM (≈ 30.6 µg/mL) | MIC [2]: 42 µM (≈ 8.03 µg/mL) | MIC [4]: 5 µM (≈ 0.956 µg/mL)

COC(=O)/C=C\C(=O)c1ccccc1
logP [1]: 1.49 | MIC [3]: 40 µM (≈ 7.61 µg/mL) | MIC [2]: 3 µM (≈ 0.571 µg/mL) | MIC [4]: < 2 µM

C/C(=C\C(=O)O)C(=O)c1ccccc1
logP [1]: 2.44 | MIC [3]: 18000 µM (≈ 3420 µg/mL) | MIC [2]: 2000 µM (≈ 380 µg/mL)
